Test results published in ChEMBL document CHEMBL1138107, “Novel non-nucleobase inhibitors of Staphylococcus aureus DNA polymerase IIIC” (Bioorg Med Chem Lett, 2006).
Converted amounts (≈) assume the structure as drawn. The source made the active and inactive calls. The rule behind the calls is not given here.

What was measured:
[1] = target: T1, DNA polymerase III PolC-type (Staphylococcus aureus) (UniProt P0C1P9); assay: Inhibition of DNA polymerase3C from Staphylococcus aureus at 100 uM
T1 sequence (whole entry): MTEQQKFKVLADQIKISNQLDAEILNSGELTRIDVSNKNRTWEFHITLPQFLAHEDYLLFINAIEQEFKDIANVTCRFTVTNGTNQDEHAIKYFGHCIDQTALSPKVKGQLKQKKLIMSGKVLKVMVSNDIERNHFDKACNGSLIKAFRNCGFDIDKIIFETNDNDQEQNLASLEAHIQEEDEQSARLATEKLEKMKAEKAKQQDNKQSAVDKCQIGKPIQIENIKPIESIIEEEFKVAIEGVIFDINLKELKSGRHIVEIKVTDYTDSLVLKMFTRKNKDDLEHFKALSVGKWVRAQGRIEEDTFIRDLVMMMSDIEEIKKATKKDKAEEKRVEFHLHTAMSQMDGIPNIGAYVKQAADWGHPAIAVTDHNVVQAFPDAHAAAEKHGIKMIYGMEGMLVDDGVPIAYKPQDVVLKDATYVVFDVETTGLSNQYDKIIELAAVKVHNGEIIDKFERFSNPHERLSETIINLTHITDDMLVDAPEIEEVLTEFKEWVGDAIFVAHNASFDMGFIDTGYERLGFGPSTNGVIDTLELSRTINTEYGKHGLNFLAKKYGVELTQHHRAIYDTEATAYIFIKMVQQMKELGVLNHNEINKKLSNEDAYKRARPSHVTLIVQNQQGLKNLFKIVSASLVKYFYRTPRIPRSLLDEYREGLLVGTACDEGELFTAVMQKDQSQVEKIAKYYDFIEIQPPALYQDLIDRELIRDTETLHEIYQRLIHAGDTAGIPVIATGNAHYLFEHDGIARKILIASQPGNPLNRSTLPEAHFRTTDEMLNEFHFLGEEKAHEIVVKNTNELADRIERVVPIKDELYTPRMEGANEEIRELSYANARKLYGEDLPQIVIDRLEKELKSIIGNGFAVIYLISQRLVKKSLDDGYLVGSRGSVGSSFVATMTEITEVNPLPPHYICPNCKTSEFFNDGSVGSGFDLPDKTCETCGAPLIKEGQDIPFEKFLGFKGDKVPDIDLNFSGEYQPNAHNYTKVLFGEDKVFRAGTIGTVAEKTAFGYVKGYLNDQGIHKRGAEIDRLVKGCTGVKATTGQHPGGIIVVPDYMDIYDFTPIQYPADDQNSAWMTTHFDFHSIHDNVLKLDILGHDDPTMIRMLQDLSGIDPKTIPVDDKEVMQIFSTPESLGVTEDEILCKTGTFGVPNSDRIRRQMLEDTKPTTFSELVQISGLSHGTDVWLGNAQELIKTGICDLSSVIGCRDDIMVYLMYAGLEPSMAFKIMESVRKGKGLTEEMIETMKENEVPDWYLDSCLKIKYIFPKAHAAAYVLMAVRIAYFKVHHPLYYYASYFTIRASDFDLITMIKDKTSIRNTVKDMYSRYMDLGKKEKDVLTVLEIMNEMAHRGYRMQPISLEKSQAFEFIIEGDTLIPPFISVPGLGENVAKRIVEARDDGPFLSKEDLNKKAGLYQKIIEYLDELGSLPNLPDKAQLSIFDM
Method in brief: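 PolC oligonucleotide-primed incorporation of [³H]dTTP was run with 125 ng purified enzyme for 30 min at 37 °C. It was quenched with EDTA, filter-bound on DE81 and counted by liquid scintillation. Compounds were screened in triplicate at 10, 50 and 100.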

[2] = target: T2, DNA polymerase III PolC-type (Staphylococcus aureus, UniProt P0C1P9); assay: Inhibition of DNA polymerase3C from Staphylococcus aureus
T2 sequence (P0C1P9 whole entry): T1 sequence (whole entry)
Method in brief: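 Purified PolC (125 ng) started the reaction with a double-stranded oligonucleotide substrate, dATP, dCTP, low dGTP and [³H]dTTP (1 Ci/mmol) in Tris-HCl pH 7.5 buffer with glycerol, EDTA, DTT, IgG and 8 mM MgCl₂. Incubation was 30 min at 37 °C, stopped with 20 mM EDTA, then spotted on DE81 filters, washed and counted by scintillation. IC50 came from a 12-point, roughly 2-fold serial dilution, run in triplicate.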

Staphylococcus aureus = assay: Antimicrobial activity against Staphylococcus aureus (RN4220); format: functional; conditions: read-out: MIC
HeLa = assay: Cytotoxicity against HeLa cell line by MTS assay; format: functional, cell-based; conditions: Homo sapiens
Method in brief: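 HeLa cells (2 × 10⁴/well) in DMEM with 1% bovine growth serum were exposed to compound at 100, 50, 25 and 12.5 for 18 h at 37 °C under 5% CO₂. Viability was read as MTS reduction to formazan, by absorbance at 490 nm.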

Hepatocyte [3] = assay: Cytotoxicity against human hepatocytes by measure of ATP production at 50 uM; format: functional, cell-based
Method in brief: (§1)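 Cryopreserved primary human hepatocytes (1 × 10⁴/well) in Krebs–Henseleit buffer were incubated with compound at 100, 50, 25 and 12.5 for 2 h at 37 °C under 5% CO₂. ATP content was then measured by luminescence after adding luciferin and luciferase.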

Hepatocyte [4] = assay: Decrease in ATP productions in human hepatocytes at 100 uM; format: functional, cell-based; method in brief: as §1

SMILES	inhibition [1] [%]	IC50 [2] [µM]	MIC (Staphylococcus aureus) [µg/mL]	Activity (HeLa)	Activity (Hepatocyte [3])	Activity (Hepatocyte [4])
Oc1nc(Nc2ccc3c(c2)CCC3)nc(O)c1CCCOc1ccccc1	74	4	8 (≈ 21.2 µM)	Not toxic	Toxic	–
C=CCc1c(O)nc(Nc2ccc(C)c(CC)c2)nc1O	90	–	8 (≈ 28 µM)	Not toxic	–	Active
Oc1nc(Nc2ccc3c(c2)CCC3)nc(O)c1CCCc1ccccc1	75	–	8 (≈ 22.1 µM)	Not toxic	–	Active
